Activity calls are given as the source filed them. The rule behind the calls is not given here.
What was measured:
E0771 = test: Antitumor activity mouse E0771 cells implanted in C57BL/6 mouse assessed tumor growth inhibition at 7.5 mg/kg, ip dosed every other day for 20 days relative to control; assay type: functional; details: 480 h, read-out: TGI
Method in brief: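 Syngeneic allograft: C57BL/6 mice, six weeks old, given 2.5×10^5 BL6-B16 or E0771 cells subcutaneously in the dorsolateral flank in PBS. Dosing began at about 100 mm³. Test compound or reference was given intraperitoneally every other day in 50 μL DMSO, with DMSO vehicle controls. Tumor volume was compared with the vehicle group, 5 animals per group, mean ± SEM, by 2-way ANOVA with Bonferroni correction.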

HeLa = test: Cell cycle arrest in human HeLa cells assessed as increase in cyclin B1 expression at 50 nM after 24 hrs by Western blot analysis; assay type: functional, cell-based
Method in brief: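 HeLa cells treated 24 h, washed in ice-cold PBS and lysed on ice 30 min. Lysates were spun at 15000 x g, 4 °C. 10 µg protein run on SDS-PAGE and blotted to PVDF. Blots were blocked in 5% BSA overnight at 4 °C and probed 2 h at room temperature. Detection by HRP-secondary and ECL, with bands normalized to β-actin as fold of untreated. Three independent experiments, one-way ANOVA/Dunnett.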

Breast carcinoma cell = test: Cytotoxicity against human breast cancer cells after 48 hrs by SRB assay; assay type: functional
Method in brief: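 NCI-60 screen: single-dose pass at 10^-5 M, then a five-concentration assay from 10^-9 to 10^-4 M (highest 100 μM). Exposure was 48 h under standard NCI protocols. GI50, TGI and LC50 were derived per cell line and averaged by subpanel. Repeated tests are the mean of two experiments.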

O=C1Nc2c(ccc3ccccc23)C1=Cc1c(-c2ccncc2)nc2sccn12
inhibition in vivo at 7.5 mg/kg (E0771): 51.8%
Activity (HeLa): Active
GI50 (Breast carcinoma cell): 0.04 µM
LC50 (concentration killing 50% of cells) (Breast carcinoma cell): 99 µM
TGI (Breast carcinoma cell): 71.3 µM

— ChEMBL document CHEMBL4316599, “Synthesis, in vitro and in vivo biological evaluation of substituted 3-(5-imidazo[2,1-b]thiazolylmethylene)-2-indolinones as new potent anticancer agents” (Eur J Med Chem, 2019)
